# In ChEMBL document CHEMBL1128545, “Effect of a chiral 4-alkyl substituent in hallucinogenic amphetamines” (J Med Chem, 1995):
# What was measured:
# Rattus norvegicus [1] = species on record: Rattus norvegicus; test: Potency against LSD trained rat, activity is expressed as ED50; assay type: functional
# Rattus norvegicus [2] = test: Percentage of rats selecting the drug lever (% SDL) for dose 1.74(umol/kg); assay type: functional
# Method in brief: (§1)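 Drugs are given ip in saline. Test sessions run under extinction and end at 50 presses on one lever. Rats must hold 85% accuracy on training days. The read-out is the percentage of rats choosing the drug lever at each dose.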
# Rattus norvegicus [3] = test: Percentage of rats selecting the drug lever (% SDL) for dose 13.91(umol/kg); assay type: functional; method in brief: as §1
# Rattus norvegicus [4] = test: Percentage of rats selecting the drug lever (% SDL) for dose 6.96(umol/kg); assay type: functional; method in brief: as §1
# Rattus norvegicus [5] = test: Percentage of rats selecting the drug lever (% SDL) for dose 3.48 (umol/kg); assay type: functional; method in brief: as §1
# Rattus norvegicus [6] = test: Percentage of rats selecting the drug lever (% SDL) for dose 0.012 (umol/kg); assay type: functional; method in brief: as §1
# Rattus norvegicus [7] = test: Percentage of rats selecting the drug lever (% SDL) for dose 0.024(umol/kg); assay type: functional; method in brief: as §1
# Rattus norvegicus [8] = test: Percentage of rats selecting the drug lever (% SDL) for dose 0.047(umol/kg); assay type: functional; method in brief: as §1
# Rattus norvegicus [9] = test: Percentage of rats selecting the drug lever (% SDL) for dose 0.093(umol/kg); assay type: functional; method in brief: as §1
# Rattus norvegicus [10] = test: Percentage of rats selecting the drug lever (% SDL) for dose 0.186 (umol/kg); assay type: functional; method in brief: as §1
# [11] = Hill coefficient of the compound
# Method in brief: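 Rat frontal cortex (male Sprague–Dawley) homogenized in 0.32 M sucrose, preincubated twice 10 min at 37 °C; assay in 50 mM Tris HCl pH 7.4 with EDTA, ascorbate, 10 mM MgCl2, 10 µM pargyline, 200–400 µg protein. Displacement of 0.25 nM [125I]-(R)-DOI, 15 min at 37 °C, GF/C filtration, γ-counting. Triplicates, 3–4 experiments; parameters fitted by EBDA/LIGAND.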
# [12] = target: Serotonin 2 (5-HT2) receptor (Rattus norvegicus, UniProt P30994+P08909+P14842); test: Binding affinity against 5-hydroxytryptamine 2 receptor from rat frontal cortex using [125]-(R)-DOI as radioligand; assay type: tissue-based
# Method in brief: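 Rat frontal cortex (male Sprague–Dawley) homogenized in 0.32 M sucrose, preincubated twice 10 min at 37 °C; assay in 50 mM Tris HCl pH 7.4 with EDTA, ascorbate, 10 mM MgCl2, 10 µM pargyline, 200–400 µg protein. Triplicates, 3–4 experiments; parameters fitted by EBDA/LIGAND.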
# Rattus norvegicus [13] = test: Percentage of rats selecting the drug lever (% SDL) for dose 0.87(umol/kg); assay type: functional; method in brief: as §1
# Rattus norvegicus [14] = test: Percentage of rats selecting the drug lever (% SDL) for dose 3.48(umol/kg); assay type: functional; method in brief: as §1
# Rattus norvegicus [15] = test: Percentage of rats selecting the drug lever (% SDL) for dose 5.22(umol/kg); assay type: functional; method in brief: as §1
# Rattus norvegicus [16] = test: Percentage of rats selecting the drug lever (% SDL) for dose 0.51(umol/kg); assay type: functional; method in brief: as §1
# Rattus norvegicus [17] = test: Percentage of rats selecting the drug lever (% SDL) for dose 0.77(umol/kg); assay type: functional; method in brief: as §1
# Rattus norvegicus [18] = test: Percentage of rats selecting the drug lever (% SDL) for dose 1.02(umol/kg); assay type: functional; method in brief: as §1
# Rattus norvegicus [19] = test: Percentage of rats selecting the drug lever (% SDL) for dose 2.04(umol/kg); assay type: functional; method in brief: as §1
smiles,measurement,setting,value
CCC(C)c1cc(OC)c(CC(C)N)cc1OC (stereo not drawn),ED50,Rattus norvegicus [1],3.69 µmol/kg
same,SDL,Rattus norvegicus [2],18%
same,SDL,Rattus norvegicus [3],90%
same,SDL,Rattus norvegicus [4],70%
same,SDL,Rattus norvegicus [5],60%
CCN(CC)C(=O)[C@@H]1C=C2c3cccc4[nH]cc(c34)C[C@H]2N(C)C1 [LYSERGIDE],ED50,Rattus norvegicus [1],0.02 µmol/kg
same,SDL,Rattus norvegicus [6],13%
same,SDL,Rattus norvegicus [7],13%
same,SDL,Rattus norvegicus [8],38%
same,SDL,Rattus norvegicus [9],89%
same,SDL,Rattus norvegicus [10],100%
same,Hill coefficient,[11],1.18
CC[C@H](C)c1cc(OC)c(CC(C)N)cc1OC (stereo partly drawn),Ki,[12],7.87 nM
same,ED50,Rattus norvegicus [1],4.76 µmol/kg
same,Hill coefficient,[11],1.06
CC[C@@H](C)c1cc(OC)c(CC(C)N)cc1OC (stereo partly drawn),Ki,[12],7.84 nM
same,ED50,Rattus norvegicus [1],3.08 µmol/kg
same,SDL,Rattus norvegicus [13],0%
same,SDL,Rattus norvegicus [2],25%
same,SDL,Rattus norvegicus [14],50%
same,SDL,Rattus norvegicus [15],80%
same,Hill coefficient,[11],1
COc1cc(CC(C)N)c(OC)cc1C (stereo not drawn) [DOM],ED50,Rattus norvegicus [1],0.61 µmol/kg
same,SDL,Rattus norvegicus [16],13%
same,SDL,Rattus norvegicus [17],67%
same,SDL,Rattus norvegicus [18],67%
same,SDL,Rattus norvegicus [19],100%
same,Hill coefficient,[11],0.89
